In ChEMBL document CHEMBL1123031, “Adriamycin analogues. rationale, synthesis, and preliminary antitumor evaluation of highly active DNA-nonbinding N-(trifluoroacetyl)adriamycin 14-O-hemiester derivatives” (1985):

Experiments:
Format in all cases: functional
Mus musculus [1] = assay: In vivo antitumor efficacy expressed as number survivors in 60-days out of 7 male mice at dose 40 mg/kg; Value represented as = 6/7
Mus musculus [2] = assay: In vivo percent increase in life span relative to untreated controls in B6D2F1/J male mice at dose 30 mg/kg
Mus musculus [3] = assay: In vivo antitumor efficacy expressed as number survivors in 60-days out of 7 male mice at dose 30 mg/kg; Value represented as = 4/7
Mus musculus [4] = assay: In vivo percent increase in life span relative to untreated controls in B6D2F1/J male mice at dose 40 mg/kg
Mus musculus [5] = assay: In vivo antitumor efficacy expressed as number survivors in 60-days out of 7 male mice at dose 20 mg/kg; Value represented as = 3/7
CCRF-CEM = assay: In vitro inhibitory activity against CCRF-CEM cell growth in culture, after 48-h incubation.; details: Homo sapiens, read-out: ID50 (the source's name)
How it was run: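 Human lymphoblastic leukemia CCRF-CEM cells grown in culture with drug for 48 h. ID50 is the drug concentration that inhibits culture growth by 50% relative to untreated controls, reported in μM.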

Mus musculus [6] = assay: In vivo antitumor efficacy expressed as number survivors in 60-days out of 7 male mice at dose 50 mg/kg; Value represented as = 5/7
Mus musculus [7] = assay: In vivo percent increase in life span relative to untreated controls in B6D2F1/J male mice at dose 50 mg/kg
Mus musculus [8] = assay: In vivo antitumor efficacy expressed as number survivors in 60-days out of 7 male mice at dose 60 mg/kg; Value represented as = 5/7
Mus musculus [9] = assay: In vivo percent increase in life span relative to untreated controls in B6D2F1/J male mice at dose 20 mg/kg
Mus musculus [10] = assay: In vivo percent increase in life span relative to untreated controls in B6D2F1/J male mice at dose 60 mg/kg
Mus musculus [11] = assay: In vivo antitumor efficacy expressed as number survivors in 60-days out of 7 male mice at dose 60 mg/kg; Value represented as = 6/7
Mus musculus [12] = assay: In vivo percent increase in life span relative to untreated controls in B6D2F1/J male mice at dose 70 mg/kg
Mus musculus [13] = assay: In vivo antitumor efficacy expressed as number survivors in 60-days out of 7 male mice at dose 70 mg/kg; Value represented as = 7/7
Mus musculus [14] = assay: In vivo antitumor efficacy expressed as number survivors in 60-days out of 7 male mice at dose 40 mg/kg; Value represented as = 1/7
Mus musculus [15] = assay: In vivo antitumor efficacy expressed as number survivors in 60-days out of 7 male mice at dose 50 mg/kg; Value represented as = 2/7
Mus musculus [16] = assay: In vivo antitumor efficacy expressed as number survivors in 60-days out of 7 male mice at dose 60 mg/kg; Value represented as = 4/7
Mus musculus [17] = assay: In vivo antitumor efficacy expressed as number survivors in 60-days out of 7 male mice at dose 70 mg/kg; Value represented as = 4/7
Mus musculus [18] = assay: In vivo antitumor efficacy expressed as number survivors in 60-days out of 7 male mice at dose 30 mg/kg; Value represented as = 0/7
Mus musculus [19] = assay: In vivo antitumor efficacy expressed as number survivors in 60-days out of 7 male mice at dose 50 mg/kg; Value represented as = 4/7
Mus musculus [20] = assay: In vivo antitumor efficacy expressed as number survivors in 60-days out of 7 male mice at dose 40 mg/kg; Value represented as = 0/7
Mus musculus [21] = assay: In vivo antitumor efficacy expressed as number survivors in 60-days out of 7 male mice at dose 70 mg/kg; Value represented as = 6/7
Mus musculus [22] = assay: In vivo antitumor efficacy expressed as number survivors in 60-days out of 7 male mice at dose 60 mg/kg; Value represented as = 7/7
Mus musculus [23] = assay: In vivo antitumor efficacy expressed as number survivors in 60-days out of 7 male mice at dose 50 mg/kg; Value represented as = 1/7
Mus musculus [24] = assay: In vivo antitumor efficacy expressed as number survivors in 60-days out of 7 male mice at dose 40 mg/kg; Value represented as = 3/7
Mus musculus [25] = assay: In vivo antitumor efficacy expressed as number survivors in 60-days out of 7 male mice at dose 70 mg/kg; Value represented as = 1/7
Mus musculus [26] = assay: In vivo antitumor efficacy expressed as number survivors in 60-days out of 7 male mice at dose 50 mg/kg; Value represented as = 0/7
Mus musculus [27] = assay: In vivo antitumor efficacy expressed as number survivors in 60-days out of 7 male mice at dose 60 mg/kg; Value represented as = 1/7
Mus musculus [28] = assay: In vivo antitumor efficacy expressed as number survivors in 60-days out of 7 male mice at dose 60 mg/kg; Value represented as = 0/7
Mus musculus [29] = assay: In vivo antitumor efficacy expressed as number survivors in 60-days out of 7 male mice at dose 4 mg/kg; Value represented as = 0/7
Mus musculus [30] = assay: In vivo antitumor efficacy expressed as number survivors in 60-days out of 7 male mice at dose 2 mg/kg; Value represented as = 0/7
Mus musculus [31] = assay: In vivo percent increase in life span relative to untreated controls in B6D2F1/J male mice at dose 1 mg/kg
Mus musculus [32] = assay: In vivo percent increase in life span relative to untreated controls in B6D2F1/J male mice at dose 4 mg/kg
Mus musculus [33] = assay: In vivo antitumor efficacy expressed as number survivors in 60-days out of 7 male mice at dose 3 mg/kg; Value represented as = 0/7
Mus musculus [34] = assay: In vivo antitumor efficacy expressed as number survivors in 60-days out of 7 male mice at dose 1 mg/kg; Value represented as = 0/7
Mus musculus [35] = assay: In vivo percent increase in life span relative to untreated controls in B6D2F1/J male mice at dose 3 mg/kg
Mus musculus [36] = assay: In vivo percent increase in life span relative to untreated controls in B6D2F1/J male mice at dose 2 mg/kg
Mus musculus [37] = assay: In vivo antitumor efficacy expressed as number survivors in 60-days out of 7 male mice at dose 5 mg/kg; Value represented as = 0/7

SMILES	ILS at 30 mg/kg (Mus musculus [2]) [%]	ILS at 40 mg/kg (Mus musculus [4]) [%]	IC50 (CCRF-CEM) [nM]	Survivors (Mus musculus [6])	ILS at 50 mg/kg (Mus musculus [7]) [%]	Survivors (Mus musculus [8])	ILS at 60 mg/kg (Mus musculus [10]) [%]	ILS at 70 mg/kg (Mus musculus [12]) [%]	Survivors (Mus musculus [20])	other results
CCCCC(=O)OCC(=O)[C@]1(O)Cc2c(O)c3c(c(O)c2[C@@H](OC2CC(NC(=O)C(F)(F)F)C(O)C(C)O2)C1)C(=O)c1c(OC)cccc1C3=O (some centres undefined)	> 445	> 445	240	5	> 445	5	> 445			Survivors (Mus musculus [1]): 6; Survivors (Mus musculus [3]): 4; Survivors (Mus musculus [5]): 3; ILS at 20 mg/kg (Mus musculus [9]): 281%
COc1cccc2c1C(=O)c1c(O)c3c(c(O)c1C2=O)C[C@@](O)(C(=O)COC(=O)CCCCC(=O)O)C[C@@H]3OC1CC(NC(=O)C(F)(F)F)C(O)C(C)O1 (some centres undefined)		> 445	310	5	> 445		> 445	> 445		Survivors (Mus musculus [1]): 6; Survivors (Mus musculus [11]): 6; Survivors (Mus musculus [13]): 7
COc1cccc2c1C(=O)c1c(O)c3c(c(O)c1C2=O)C[C@@](O)(C(=O)COC(=O)CCCC(=O)O)C[C@@H]3OC1CC(NC(=O)C(F)(F)F)C(O)C(C)O1 (some centres undefined)	81	109	280		172		> 445	> 445		Survivors (Mus musculus [14]): 1; Survivors (Mus musculus [15]): 2; Survivors (Mus musculus [16]): 4; Survivors (Mus musculus [17]): 4; Survivors (Mus musculus [18]): 0
COc1cccc2c1C(=O)c1c(O)c3c(c(O)c1C2=O)C[C@@](O)(C(=O)COC(=O)CCCCCCCCC(=O)O)C[C@@H]3OC1CC(NC(=O)C(F)(F)F)C(O)C(C)O1 (some centres undefined)		109	500		> 445	5	> 445	> 445	0	Survivors (Mus musculus [19]): 4; Survivors (Mus musculus [21]): 6
COc1cccc2c1C(=O)c1c(O)c3c(c(O)c1C2=O)C[C@@](O)(C(=O)COC(=O)CCCCCC(=O)O)C[C@@H]3OC1CC(NC(=O)C(F)(F)F)C(O)C(C)O1 (some centres undefined)		181	360		136		> 445	> 445		Survivors (Mus musculus [22]): 7; Survivors (Mus musculus [23]): 1; Survivors (Mus musculus [24]): 3; Survivors (Mus musculus [21]): 6
COc1cccc2c1C(=O)c1c(O)c3c(c(O)c1C2=O)C[C@@](O)(C(=O)CO)C[C@@H]3OC1CC(NC(=O)C(F)(F)F)C(O)C(C)O1 (some centres undefined)			230							
COc1cccc2c1C(=O)c1c(O)c3c(c(O)c1C2=O)C[C@@](O)(C(=O)COC(=O)CC(=O)O)C[C@@H]3OC1CC(NC(=O)C(F)(F)F)C(O)C(C)O1 (some centres undefined)		109	330		109		136	154	0	Survivors (Mus musculus [25]): 1; Survivors (Mus musculus [26]): 0; Survivors (Mus musculus [27]): 1
COc1cccc2c1C(=O)c1c(O)c3c(c(O)c1C2=O)C[C@@](O)(C(=O)COC(=O)CCC(=O)O)C[C@@H]3OC1CC(NC(=O)C(F)(F)F)C(O)C(C)O1 (some centres undefined)		127	300		118		127	190	0	Survivors (Mus musculus [25]): 1; Survivors (Mus musculus [26]): 0; Survivors (Mus musculus [28]): 0
COc1cccc2c1C(=O)c1c(O)c3c(c(O)c1C2=O)C[C@@](O)(C(=O)COC(=O)CCCCCCCC(=O)O)C[C@@H]3OC1CC(NC(=O)C(F)(F)F)C(O)C(C)O1 (some centres undefined)	445	172	440	5	> 445	5	> 445	> 445		Survivors (Mus musculus [3]): 4; Survivors (Mus musculus [24]): 3; Survivors (Mus musculus [13]): 7
COc1cccc2c1C(=O)c1c(O)c3c(c(O)c1C2=O)C[C@@](O)(C(=O)CO)C[C@@H]3O[C@H]1C[C@H](N)[C@H](O)[C@H](C)O1 [DOXORUBICIN]			50							Survivors (Mus musculus [29]): 0; Survivors (Mus musculus [30]): 0; ILS at 1 mg/kg (Mus musculus [31]): 81%; ILS at 4 mg/kg (Mus musculus [32]): 63%; Survivors (Mus musculus [33]): 0; Survivors (Mus musculus [34]): 0; ILS at 3 mg/kg (Mus musculus [35]): 181%; ILS at 2 mg/kg (Mus musculus [36]): 90%; Survivors (Mus musculus [37]): 0
